In ChEMBL document CHEMBL2346611, “Preliminary structure-activity relationships and biological evaluation of novel antitubercular indolecarboxamide derivatives against drug-susceptible and drug-resistant Mycobacterium tuberculosis strains” (J Med Chem, 2013):
Converted amounts (≈) assume the structure as drawn. The source made the active and inactive calls. No cut-off for these calls is given here.

Columns and labels:
[1] = test system: Mycobacterium tuberculosis; assay: Antitubercular activity against Mycobacterium tuberculosis H37Rv by microplate Alamar Blue assay; format: functional
Method in brief: (§1)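 Mycobacterium tuberculosis strains were used: H37Rv, and clinical strains from KwaZulu-Natal (MDR KZN494 and V2475; XDR TF274 and R506). Growth was read by microplate Alamar Blue assay. MIC is the lowest drug concentration giving at least a 90% reduction of the bacterial growth signal. Values are the average of three individual measurements.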

[2] = test system: Mycobacterium tuberculosis; assay: Antitubercular activity against Mycobacterium tuberculosis H37Rv after 21 days by spectrophotometric analysis; format: functional; settings: 504 h
[3] = test system: Mycobacterium tuberculosis; assay: Antitubercular activity against Mycobacterium tuberculosis H37Rv; format: functional; method in brief: as §1
Vero = assay: Cytotoxicity against african green monkey Vero cells by microplate Alamar Blue assay; format: cell-based; settings: Chlorocebus sabaeus
Method in brief: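 Cytotoxicity was measured on Vero cells in microplate Alamar Blue assay format.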

[4] = Selectivity index, ratio of IC50 for african green monkey vero cells to MIC90 for Mycobacterium tuberculosis H37Rv; format: functional
[5] = test system: Mycobacterium tuberculosis; assay: Antitubercular activity against Mycobacterium tuberculosis H37Rv in 300 mg/kg, po dosed Balb/c mouse serum measured after 7 days by serum inhibition titration based microplate Alamar Blue assay; format: functional, organism-based; parameters: dose 300 mg/kg
Method in brief: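 Six-week-old female BALB/c mice got a single oral gavage of 100 or 300 mg/kg, ground to a suspension in 0.5% carboxymethyl cellulose. Controls were isoniazid 10 mg/kg and vehicle. Cardiac blood was taken at 15, 30 and 60 min and serum separated. Serum was two-fold serially diluted, 10^4 CFU H37Rv added, incubated 7 days and read by MABA.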

[6] = test system: Mycobacterium tuberculosis; assay: Antitubercular activity against drug-susceptible Mycobacterium tuberculosis V4207 by microplate Alamar Blue assay; format: functional
[7] = test system: Mycobacterium tuberculosis; assay: Ratio of isoniazid MIC to compound MIC for Mycobacterium tuberculosis H37Rv; format: functional

Row | Structure (SMILES) | MIC90 [1] [µM] | other results
1 | Cc1cc(C)c2cc(C(=O)NC3CCN(C(C)C)CC3)[nH]c2c1 | 204 (≈ 63.9 µg/mL) | –
2 | O=C(NC12CC3CC(CC(C3)C1)C2)c1cc2cc(Cl)ccc2[nH]1 | 0.38 (≈ 0.125 µg/mL) | –
3 | Cc1cc(C)c2nc(C(=O)NC3C4CC5CC(C4)CC3C5)[nH]c2c1 (stereo not given) | 1.5 (≈ 0.485 µg/mL) | –
4 | Cc1cc(C)c2c(C(=O)NC3CCCCCCC3)c[nH]c2c1 | 200 (≈ 59.7 µg/mL) | –
5 | O=[N+]([O-])c1cn2c(n1)OC[C@@H](OCc1ccc(OC(F)(F)F)cc1)C2 [PRETOMANID] | – | MIC90 [2]: 0.04 µM (≈ 0.0144 µg/mL)
6 | O=C(NC12CC3CC(CC(C3)C1)C2)c1cc2ccc(O)cc2[nH]1 | 13 (≈ 4.04 µg/mL) | –
7 | Cc1cc(C)c2cc(C(=O)NC3CC3)[nH]c2c1 | 561 (≈ 128 µg/mL) | –
8 | COc1nc2ccc(Br)cc2cc1[C@@H](c1ccccc1)[C@@](O)(CCN(C)C)c1cccc2ccccc12 [BEDAQUILINE] | – | MIC90 [3]: 0.05 µM (≈ 0.0278 µg/mL)
9 | Cc1cc(C)c2cc(C(=O)Nc3ccccc3)[nH]c2c1 | 3.8 (≈ 1 µg/mL) | IC50 (Vero): > 200 µM
10 | Cc1cc(C)c2nc(C(=O)NC34CC5CC(CC(C5)C3)C4)[nH]c2c1 | 0.39 (≈ 0.126 µg/mL) | –
11 | O=C(NC1CCCCCCC1)c1cc2cc(Cl)ccc2o1 | 26 (≈ 7.95 µg/mL) | –
12 | Cc1cc(C)c2c(C(=O)NC3CCCCCC3)c[nH]c2c1 | 200 (≈ 56.9 µg/mL) | –
13 | Cc1cc(C)c2cc(C(=O)NC3C4CC5CC(C4)CC3C5)[nH]c2c1 (stereo not given) | 0.012 (≈ 0.00387 µg/mL) | IC50 (Vero): > 200 µM; Selectivity Index [4]: >16600; Activity [5]: inactive
14 | Cc1cc(C)c2cc(C(=O)N3CCCCC3)[nH]c2c1 | > 499 | –
15 | Cc1cc(C)c2nc(C(=O)NC3CCCCCCC3)[nH]c2c1 | 1.7 (≈ 0.509 µg/mL) | –
16 | Cc1cc(C)c2cc(C(=O)NC3CCCCCC3)oc2c1 | 56 (≈ 16 µg/mL) | –
17 | O=C(NC12CC3CC(CC(C3)C1)C2)c1cc2cc(Cl)ccc2o1 | ≥ 388 | –
18 | Cc1cc(C)c2cc(C(=O)NC3CC4CCC3C4)oc2c1 (stereo not given) | 113 (≈ 32 µg/mL) | –
19 | O=C(NC1CCCCC1)c1cc2ccccc2[nH]1 | > 528 | –
20 | Cc1cc(C)c2cc(C(=O)NC3CCN(C)CC3)[nH]c2c1 | 448 (≈ 128 µg/mL) | –
21 | O=C(NC1CCCCCCC1)c1cc2c(F)cc(F)cc2[nH]1 | 0.1 (≈ 0.0306 µg/mL) | –
22 | Cc1cc(C)c2c(C(=O)NC3C4CC5CC(C4)CC3C5)c[nH]c2c1 (stereo not given) | 200 (≈ 64.5 µg/mL) | –
23 | Cc1cc(C)c2cc(C(=O)NC3CCCCCCC3)oc2c1 | 27 (≈ 8.08 µg/mL) | –

Row | Structure (SMILES) | MIC90 [1] [µM] | other results
24 | NNC(=O)c1ccncc1 [ISONIAZID] | 0.29 (≈ 0.0398 µg/mL) | –
25 | Cc1cc(C)c2cc(C(=O)N(C)C3CCCCC3)[nH]c2c1 | 450 (≈ 128 µg/mL) | –
26 | Cc1cc(C)c2c(C(=O)NC34CC5CC(CC(C5)C3)C4)c[nH]c2c1 | 200 (≈ 64.5 µg/mL) | –
27 | Cc1cc(C)c2nc(C(=O)NC3CCCCCC3)[nH]c2c1 | > 224 | –
28 | COc1cc2[nH]c(C(=O)NC3CCCCCCC3)cc2cn1 | 6.6 (≈ 1.99 µg/mL) | –
29 | Cc1cc(C)c2cc(C(=O)Nc3ccncc3)[nH]c2c1 | 240 (≈ 63.7 µg/mL) | –
30 | Cc1cc(C)c2cc(C(=O)NC34CC5CC(CC(C5)C3)C4)[nH]c2c1 | 0.012 (≈ 0.00387 µg/mL) | IC50 (Vero): > 200 µM; Selectivity Index [4]: >16600; Activity [5]: inactive
31 | Cc1cc(C)c2cc(C(=O)NC3CCCCC3)[nH]c2c1 | 0.93 (≈ 0.251 µg/mL) | IC50 (Vero): > 200 µM; MIC90 [6]: 0.93 µM (≈ 0.251 µg/mL)
32 | COc1ccc2cc(C(=O)NC34CC5CC(CC(C5)C3)C4)[nH]c2c1 | 0.77 (≈ 0.25 µg/mL) | –
33 | COc1cc2[nH]c(C(=O)NC34CC5CC(CC(C5)C3)C4)cc2cn1 | 1.5 (≈ 0.488 µg/mL) | –
34 | Cc1cc(C)c2cc(C(=O)Nc3ccc(C)c(F)c3)[nH]c2c1 | 1.7 (≈ 0.504 µg/mL) | IC50 (Vero): > 200 µM
35 | CCCCCCNC(=O)c1cc2c(C)cc(C)cc2o1 | 59 (≈ 16.1 µg/mL) | –
36 | Cc1cc(C)c2cc(C(=O)NC34CC5CC(CC(C5)C3)C4)oc2c1 | 3.1 (≈ 1 µg/mL) | –
37 | Cc1cc(C)c2cc(C(=O)NC3CCCCC3)n(C)c2c1 | 450 (≈ 128 µg/mL) | –
38 | Cc1ccc(NC(=O)c2cc3ccccc3[nH]2)cc1F | 477 (≈ 128 µg/mL) | –
39 | Cc1cc(C)c2cc(C(=O)NC3CCCCCCC3)[nH]c2c1 | 0.013 (≈ 0.00388 µg/mL) | IC50 (Vero): 54 µM; Selectivity Index [4]: 4100; Activity [5]: Active; MIC90 [6]: 0.026 µM (≈ 0.00776 µg/mL)
40 | Cc1cc(C)c2cc(C(=O)NC3CCCN(C)CC3)[nH]c2c1 (stereo not given) | 428 (≈ 128 µg/mL) | –
41 | Cc1cc(C)c2cc(C(=O)NC3CCCCCC3)[nH]c2c1 | 0.055 (≈ 0.0156 µg/mL) | IC50 (Vero): > 200 µM; Selectivity Index [4]: >3600; Ratio [7]: 5; Activity [5]: inactive; MIC90 [6]: 0.11 µM (≈ 0.0313 µg/mL)
42 | Cc1cc(C)c2cc(C(=O)NCC3CCCCC3)[nH]c2c1 | 0.88 (≈ 0.25 µg/mL) | IC50 (Vero): > 200 µM
43 | O=C(NC1CCCCCC1)c1cc2c(C(F)(F)F)cc(C(F)(F)F)cc2[nH]1 | 0.64 (≈ 0.251 µg/mL) | –
44 | O=C(NC1CCCCCC1)c1cc2c(F)cc(F)cc2[nH]1 | 0.86 (≈ 0.251 µg/mL) | –
45 | O=C(NC1CCCCCCC1)c1cc2c(C(F)(F)F)cc(C(F)(F)F)cc2[nH]1 | 0.04 (≈ 0.0163 µg/mL) | –
